Test results as given in ChEMBL document CHEMBL1136818, “The development of new triazole based inhibitors of tumor necrosis factor-alpha (TNF-alpha) production” (Bioorg Med Chem Lett, 2003).
Several values for one entry are separate records, joined by “and”; a condition that tells them apart may be missing. Equal entries are not always repeated.

System: THP-1
Test: Inhibitory activity against TNF-alpha production using lipopolysaccharide (LPS) stimulated human monocytic cells (THP-1); NA: Not active
Type: functional, cell-based
Conditions: not given; call rule not given here
Outline: (§1)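 THP-1 human monocytic cells (2.0 × 10^5/well), in duplicate cultures, preincubated 15 min with or without inhibitor at various concentrations, then stimulated with LPS 2 μg/mL. TNF-α released measured by ELISA 4 h after stimulation; cell viability after the 4 h incubation checked by MTS assay. Standard deviation typically ±30% of the mean or less.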

Row | IC50 | SMILES
1 | Not Active | CCOCn1nnc(-c2ccc(F)cc2)c1-c1ccncc1

System: not listed separately
Test: Oral bioavailability in the rat was determined
Type: ADME, organism-based
Conditions: in vivo

Row | bioavailability [%] | SMILES
2 | 56 | CCOCn1nnc(-c2ccc(F)cc2)c1-c1ccnc(Oc2cccc(NC(C)=O)c2)n1

System: THP-1
Test: Inhibitory activity against TNF-alpha production using lipopolysaccharide stimulated human monocytic cells
Type: functional, cell-based
Conditions: Homo sapiens, THP-1
Outline: as §1

Row | SMILES | IC50 [nM]
3 | COc1ccc(C(=O)n2nc(-c3ccncc3)c(-c3ccc(F)cc3)n2)cc1 | 3300
4 | Fc1ccc(-c2nn(C(=S)Sc3ccccc3)nc2-c2ccncc2)cc1 | 3720
5 | CCOCn1nc(-c2ccc(F)cc2)c(-c2ccnc(Oc3ccccc3)n2)n1 | 4020
6 | COCCn1nc(-c2ccncc2)c(-c2ccc(F)cc2)n1 | 3760
7 | COc1ccc(S(=O)(=O)n2nc(-c3ccncc3)c(-c3ccc(F)cc3)n2)cc1 | 4800
8 | O=C(Nc1ccccc1)n1nc(-c2ccncc2)c(-c2ccc(F)cc2)n1 | > 10000
9 | CCOCn1nnc(-c2ccncc2)c1-c1ccc(F)cc1 | 490
10 | C[S+]([O-])c1ccc(-c2nc(-c3ccc(F)cc3)c(-c3ccncc3)[nH]2)cc1 (centres undefined) [SB-203580] | 72
11 | COCn1nc(-c2ccncc2)c(-c2ccc(F)cc2)n1 | 7590
12 | CCOC(=O)n1nc(-c2ccncc2)c(-c2ccc(F)cc2)n1 | 3830

Second part, the compound after the results:

Row | IC50 [nM] | SMILES
13 | 100 | CCOCn1nnc(-c2ccc(F)cc2)c1-c1ccnc(NCc2ccccc2)n1
14 | 1320 | COc1ccc(-n2nc(-c3ccncc3)c(-c3ccc(F)cc3)n2)cc1
15 | 54 | CCOCn1nnc(-c2ccc(F)cc2)c1-c1ccnc(N[C@@H](C)c2ccccc2)n1
16 | 1920 | CN(C(=O)n1nc(-c2ccncc2)c(-c2ccc(F)cc2)n1)c1ccccc1
17 | 744 | COc1ccc(-n2nc(-c3ccncc3)c(-c3ccc(F)cc3)n2)cc1OC
18 | 306 | CCOCn1nnc(-c2ccnc(N[C@@H](C)c3ccccc3)n2)c1-c1ccc(F)cc1
19 | 12.5 | Fc1ccc(-c2[nH]nnc2-c2ccncc2)cc1
20 | 557 | CCOCn1nnc(-c2ccnc(NCc3ccccc3)n2)c1-c1ccc(F)cc1
21 | 8 | CCOCn1nnc(-c2ccc(F)cc2)c1-c1ccnc(Oc2cccc(NC(C)=O)c2)n1
22 | 1600 | CCOCn1nnc(-c2ccnc(N[C@H](C)c3ccccc3)n2)c1-c1ccc(F)cc1
23 | 74 | CCOCn1nnc(-c2ccc(F)cc2)c1-c1ccnc(Oc2ccccc2)n1
24 | 189 | CCOCn1nnc(-c2ccnc(Oc3cccc(NC(C)=O)c3)n2)c1-c1ccc(F)cc1
25 | 46 | CCOCn1nnc(-c2ccc(F)cc2)c1-c1ccnc(N[C@H](C)c2ccccc2)n1

Same assay, conditions: thp-1

Row | IC50 | SMILES
26 | 490 nM | CCOCn1nc(-c2ccncc2)c(-c2ccc(F)cc2)n1
27 | 611 nM and 164 nM | CCOCn1nnc(-c2ccnc(Oc3ccccc3)n2)c1-c1ccc(F)cc1

System: not listed separately
Test: Clearance was determined
Type: ADME, organism-based
Conditions: rat, in vivo

Row | clearance [mL/min/kg] | SMILES
28 | 36.5 | CCOCn1nnc(-c2ccc(F)cc2)c1-c1ccnc(Oc2cccc(NC(C)=O)c2)n1

System: not listed separately
Test: Half life period was determined
Type: ADME, organism-based
Conditions: rat, in vivo

Row | half-life [h] | SMILES
29 | 2.2 | CCOCn1nnc(-c2ccc(F)cc2)c1-c1ccnc(Oc2cccc(NC(C)=O)c2)n1
